The species named for assay [1] is Homo sapiens. The assay can be described thus: Inhibition of collagen-induced platelet aggregation in human platelet rich plasma. The format is functional. A digest of the protocol: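 PRP and PPP were prepared from human blood by centrifugation at 1000 rpm and 4000 rpm respectively, each for 10 min at 10 °C. PRP was adjusted to […]. Collagen was 0.53 µg/mL final. Optical density of stirred PRP was recorded for 4 min, at least in duplicate. PRP and PPP set 0% and 100% light transmission. EC50 was taken from the concentration–inhibition curve.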

The target in assay [2] is T1, Thromboxane A2 receptor (Homo sapiens, UniProt P21731).
T1 sequence (P21731 whole entry): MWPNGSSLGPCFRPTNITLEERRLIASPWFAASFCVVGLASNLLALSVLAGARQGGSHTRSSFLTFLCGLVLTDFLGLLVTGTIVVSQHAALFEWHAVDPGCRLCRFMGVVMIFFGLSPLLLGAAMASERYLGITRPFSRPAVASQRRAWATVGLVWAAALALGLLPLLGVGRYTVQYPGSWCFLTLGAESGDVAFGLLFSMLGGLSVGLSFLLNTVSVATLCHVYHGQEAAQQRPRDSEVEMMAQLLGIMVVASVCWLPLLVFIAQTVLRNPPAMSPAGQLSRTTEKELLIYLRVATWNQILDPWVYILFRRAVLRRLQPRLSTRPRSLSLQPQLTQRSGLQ
The assay can be described thus: TXA2 receptor antagonism, measured by the displacement of [3H]SQ29,548 from the PGH-2/TXA-2 receptor on human platelets. The class given is functional. The procedure, abridged: (§1)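 Human gel-filtered platelets were used. Nonspecific binding was defined with U 46,619 at 30 µM final in place of the test compound. IC50 is the concentration giving 50% displacement of [³H]SQ 29,548.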
(In general: In a radioligand displacement assay an active substance lowers the binding of a labelled ligand.)

Assay [3] addresses T2, Thromboxane-A synthase (Homo sapiens, UniProt P24557).
T2 sequence (P24557 whole entry): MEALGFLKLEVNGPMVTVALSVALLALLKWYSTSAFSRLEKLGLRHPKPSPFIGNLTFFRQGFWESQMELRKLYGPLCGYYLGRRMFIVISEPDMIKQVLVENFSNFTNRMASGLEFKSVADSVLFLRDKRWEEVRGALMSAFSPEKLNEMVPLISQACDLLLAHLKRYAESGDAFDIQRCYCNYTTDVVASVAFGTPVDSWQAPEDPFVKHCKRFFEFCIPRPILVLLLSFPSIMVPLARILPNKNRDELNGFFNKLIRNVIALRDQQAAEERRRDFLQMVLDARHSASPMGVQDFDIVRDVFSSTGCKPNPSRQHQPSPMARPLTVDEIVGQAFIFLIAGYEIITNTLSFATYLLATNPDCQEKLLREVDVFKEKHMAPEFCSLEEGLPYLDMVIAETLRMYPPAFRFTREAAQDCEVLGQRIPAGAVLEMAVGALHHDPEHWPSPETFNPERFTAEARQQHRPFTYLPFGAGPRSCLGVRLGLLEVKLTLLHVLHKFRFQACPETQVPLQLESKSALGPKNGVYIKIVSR
The assay can be described thus: TXA2 synthetase inhibition measured by the inhibition of TXB2 formation by human gel-filtered platelets incubated with [14C]arachidonic acid.

The species entered for assay [4] is Homo sapiens. The assay can be described thus: In vitro inhibition of collagen-induced platelet aggregation in human platelet-rich plasma (PRP) at 273 uM. The format is functional.
The species entered for assay [5] is Homo sapiens. The assay can be described thus: In vitro inhibition of collagen-induced platelet aggregation in human platelet-rich plasma (PRP) at 291 uM. The class given is functional.
The species named for assay [6] is Homo sapiens. The assay can be described thus: In vitro inhibition of collagen-induced platelet aggregation in human platelet-rich plasma (PRP) at 278uM. The format is functional.
In assay [7] the target is T1, Thromboxane A2 receptor. The assay can be described thus: TXA2 receptor antagonism, measured by the displacement of [3H]SQ-29548 from the PGH-2/TXA-2 receptor on human platelets. The format is functional. The procedure, abridged: as §1

Here are results for 57 molecules from ChEMBL document CHEMBL1129433, “On the bioisosteric potential of diazines: diazine analogues of the combined thromboxane A2 receptor antagonist and synthetase inhibitor Ridogrel” (J Med Chem, 1996).

The structures appear in SMILES notation.

The term EC50 denotes the concentration giving half of the maximal effect. In general, IC50 refers to the point on the concentration scale where inhibition reaches its midpoint. Low readings indicate inhibition by little substance, high ones a need for much substance. Turning to `O=C(O)CCCCCO/N=C(\c1ccccc1)c1ccncn1`, in assay [1], the EC50 is 112 µM. Besides, the results for the IC50 in assay [2] and in assay [3] were 5 µM and more than 10 µM, respectively.
Molecule `O=C(O)CCCCO/N=C(/c1cncnc1)c1cccc(C(F)(F)F)c1` returned an EC50 in assay [1] of 32 µM. For the same molecule, the IC50 in assay [2] worked out at 1.5 µM; in assay [3] it was 0.039 µM.
With `O=C(O)CCCCO/N=C(\c1cccc(C(F)(F)F)c1)c1cnccn1`, the EC50 in assay [1] turned out to be 190 µM. The IC50 is 11 µM in assay [2] and 0.006 µM in assay [3].
As usually defined, the inhibition is the percentage by which the read-out fell short of the control. As to `O=C(O)CCCCO/N=C(\c1ccccc1)c1ncccn1`, the inhibition at 273 µM in assay [4] amounted to 0%. For the same molecule, the IC50 in assay [3] is more than 100 µM.
For the molecule `O=C(O)CCCCCO/N=C(/c1ccccc1)c1ccncn1`, in assay [1], the response was half-maximal at 236 µM (EC50). For the same molecule, the IC50 in assay [2] was 25 µM; in assay [3] it was more than 10 µM.
For `O=C(O)CCCCCO/N=C(\c1cccc(C(F)(F)F)c1)c1cnccn1`, the 50% effective concentration (EC50) in assay [1] came to 251 µM.
Consider `O=C(O)CCCCCO/N=C(/c1cccc(C(F)(F)F)c1)c1ccncn1`, for which the EC50 in assay [1] stood at 184 µM.
In turn, `O=C(O)CCCCCO/N=C(\c1cccc(C(F)(F)F)c1)c1ccncn1` registered an EC50 in assay [1] of 25 µM. Besides, the IC50 is 1.1 µM in assay [2] and more than 10 µM in assay [3].
Regarding `O=C(O)CCCCCO/N=C(\c1cccc(C(F)(F)F)c1)c1cccnn1`, in assay [1], the EC50 was 241 µM.
The molecule `O=C(O)CCCCCO/N=C(/c1ccccc1)c1cncnc1` had an EC50 in assay [1] of 127 µM. The half-maximal inhibitory concentration (IC50) in assay [2] was 8.8 µM; in assay [3], more than 10 µM.
For `O=C(O)CCCCO/N=C(\c1cccc(C(F)(F)F)c1)c1cccnn1` the same measures were 78 µM, 10 µM and more than 100 µM.
In assay [4], `O=C(O)CCCO/N=C(/c1ccccc1)c1ccncn1` returned an inhibition at 273 µM of 38%.
`O=C(O)CCCCCO/N=C(\c1cccc(C(F)(F)F)c1)c1ncccn1` showed an EC50 in assay [1] of 291 µM.
`O=C(O)CCCO/N=C(/c1ccccc1)c1cncnc1` returned an inhibition at 273 µM in assay [4] of 17%.
Consider `O=C(O)CCCCO/N=C(\c1ccccc1)c1cnccn1`, for which, in assay [1], it took 91 µM to reach a half-maximal effect (EC50). Also, the IC50 came to 47 µM in assay [2] and 0.079 µM in assay [3].
For `O=C(O)CCCCO/N=C(/c1cccc(C(F)(F)F)c1)c1ncccn1` the same measures were 214 µM, 52 µM and more than 10 µM.
In assay [1], `O=C(O)CCCCO/N=C(\c1ccccc1)c1ccnnc1` gave a concentration giving a half-maximal response (EC50) of 227 µM. The results for the IC50 in assay [2] and in assay [3] were 33 µM and 0.26 µM, respectively.
Molecule `O=C(O)CCCO/N=C(/c1ccccc1)c1ccnnc1` came in with an inhibition at 273 µM in assay [4] of 21%.
With `O=C(O)CCCCO/N=C(\c1cccc(C(F)(F)F)c1)c1ncccn1`, in assay [1], the midpoint of the response, the EC50, lay at 272 µM. Further, the IC50 is 99 µM in assay [2] and more than 10 µM in assay [3].
In the same order, the values of `O=C(O)CCCCO/N=C(/c1ccccc1)c1cnccn1` are 94 µM, 24 µM and 0.62 µM.
For `O=C(O)CCCCO/N=C(/c1ccccc1)c1ccnnc1` the same measures were 163 µM, 13 µM and 8.8 µM.
Turning to `O=C(O)CCCCCO/N=C(/c1cccc(C(F)(F)F)c1)c1cnccn1`, in assay [5], testing at 291 µM gave an inhibition of 47%.
On to `O=C(O)CCCO/N=C(/c1ccccc1)c1cccnn1`, for which testing at 273 µM in assay [4] gave an inhibition of 2%.
On to `O=C(O)CCCO/N=C(\c1ccccc1)c1cccnn1`, for which 273 µM produced 4% inhibition in assay [4].
On the same count and under the same terms, then `O=C(O)CCCO/N=C(\c1ccccc1)c1ccncn1`, with 34%; and `O=C(O)CCCO/N=C(/c1ccccc1)c1ncccn1`, with 0%.
Regarding `O=C(O)CCCCO/N=C(/c1ccccc1)c1ncccn1`, at 273 µM the inhibition in assay [4] was 0%. In addition, in assay [3], the IC50 is more than 10 µM.
Molecule `O=C(O)CCCCO/N=C(/c1ccccc1)c1cccnn1` had an EC50 in assay [1] of 217 µM. Also, the IC50 in assay [2] was 71 µM; in assay [3], more than 100 µM.
With `O=C(O)CCCCCO/N=C(/c1ccccc1)c1ncccn1`, the inhibition at 273 µM in assay [4] amounted to 0%.
`O=C(O)CCCCCO/N=C(\c1ccccc1)c1ccnnc1` registered an EC50 in assay [1] of 59 µM. Also, the IC50 in assay [2] worked out at 7.1 µM; in assay [3], 3.8 µM.
For `O=C(O)CCCCO/N=C(/c1cccc(C(F)(F)F)c1)c1cnccn1` the same measures were 65 µM, 1.5 µM and 2.9 µM.
In assay [1], `O=C(O)CCCCCO/N=C(\c1ccccc1)c1cccnn1` yielded an EC50 of 203 µM.
The same measure, in the same setting: then `O=C(O)CCCCCO/N=C(/c1ccccc1)c1cnccn1`, with 216 µM.
In assay [1], `O=C(O)CCCCCO/N=C(\c1ccccc1)c1cnccn1` returned an EC50 of 131 µM.
Same read-out and setting: then `O=C(O)CCCCCO/N=C(\c1cncnc1)c1cccc(C(F)(F)F)c1`, with 291 µM.
`O=C(O)CCCCO/N=C(\c1ccccc1)c1cncnc1` displayed an inhibition at 278 µM in assay [6] of 40%. Besides, the IC50 in assay [2] is 20 µM; in assay [3], 0.075 µM.
`O=C(O)CCCCO/N=C(\c1ccccc1)c1ccncn1` yielded an EC50 in assay [1] of 274 µM. Further, the results for the IC50 in assay [2] and in assay [3] were 30 µM and more than 100 µM, respectively.
In the same order, the values of `O=C(O)CCCCO/N=C(/c1ccnnc1)c1cccc(C(F)(F)F)c1` are 52 µM, 6 µM and 0.016 µM.
As for `O=C(O)CCCO/N=C(\c1ccccc1)c1ncccn1`, at 273 µM the inhibition in assay [4] was 0%.
`O=C(O)CCCCO/N=C(\c1cccc(C(F)(F)F)c1)c1ccncn1` showed an EC50 in assay [1] of 19 µM. Besides, the IC50 in assay [2] is 1.4 µM; in assay [3] it was more than 10 µM.
As to `O=C(O)CCCO/N=C(\c1ccccc1)c1ccnnc1`, the EC50 in assay [1] was determined as 245 µM.
With `O=C(O)CCCCCO/N=C(/c1ccccc1)c1ccnnc1`, the EC50 in assay [1] stood at 81 µM. In addition, the IC50 in assay [2] was 7.7 µM; in assay [3], more than 10 µM.
For the molecule `O=C(O)CCCCO/N=C(/c1ccccc1)c1ccncn1`, a half-maximal response in assay [1] (EC50) required 255 µM. For the same molecule, the IC50 is 25 µM in assay [2] and more than 100 µM in assay [3].
Molecule `O=C(O)CCCCCO/N=C(/c1ccccc1)c1cccnn1` displayed an EC50 in assay [1] of 204 µM.
The molecule `O=C(O)CCCCCO/N=C(/c1ccnnc1)c1cccc(C(F)(F)F)c1` displayed an EC50 in assay [1] of 186 µM. For the same molecule, the IC50 in assay [2] worked out at 29 µM; in assay [3], 0.693 µM.
For `O=C(O)CCCO/N=C(\c1ccccc1)c1cncnc1`, in assay [4], the inhibition at 273 µM worked out at 46%.
Still for that read-out and setting: with `O=C(O)CCCO/N=C(/c1ccccc1)c1cnccn1` the figure was 19%.
`O=C(O)CCCCO/N=C(/c1ccccc1)c1cncnc1` yielded an EC50 in assay [1] of 191 µM. The IC50 in assay [2] amounted to 7.2 µM; in assay [3] it was 0.573 µM.
Molecule `O=C(O)CCCCO/N=C(\c1ccnnc1)c1cccc(C(F)(F)F)c1` registered an EC50 in assay [1] of 30 µM. The IC50 came to 1.8 µM in assay [2] and 6.63 µM in assay [3].
`O=C(O)CCCCCO/N=C(\c1ccccc1)c1ncccn1` came in with an inhibition at 273 µM in assay [4] of 0%.
Same read-out and setting: with `O=C(O)CCCO/N=C(\c1ccccc1)c1cnccn1` the figure was 47%.
In assay [1], `O=C(O)CCCCCO/N=C(/c1cncnc1)c1cccc(C(F)(F)F)c1` registered an EC50 of 200 µM.
Take `O=C(O)CCCCO/N=C(\c1ccccc1)c1cccnn1`: in assay [6], the inhibition at 278 µM was 47%. In addition, the IC50 in assay [7] was 104 µM; in assay [3] it was more than 100 µM.
As for `O=C(O)CCCCO/N=C(/c1cccc(C(F)(F)F)c1)c1ccncn1`, the midpoint of the response in assay [1], the EC50, lay at 71 µM. For the same molecule, the IC50 was 2.5 µM in assay [2] and more than 100 µM in assay [3].
For `O=C(O)CCCCO/N=C(\c1cncnc1)c1cccc(C(F)(F)F)c1` the same measures were 12 µM, 0.36 µM and 6.1 µM.
`O=C(O)CCCCCO/N=C(\c1ccnnc1)c1cccc(C(F)(F)F)c1`: the inhibition at 291 µM in assay [5] was found to be 26%. Further, the values for the IC50 in assay [2] and in assay [3] were 21 µM and more than 10 µM, respectively.
`O=C(O)CCCCO/N=C(/c1cccnc1)c1cccc(C(F)(F)F)c1` [RIDOGREL]: it took 41 µM to reach a half-maximal effect in assay [1] (EC50). In assay [3], this molecule had a half-inhibitory concentration (IC50) of 0.007 µM.
